Assay results reported in publication PMC9056700 (RSC Advances, 2020).
Where two headings read alike, the source gives them in different places. Marks after values point to notes of the source that are not given here.

How the values were obtained:
[1] = VT-1H NMR quantification of the square/folded conformational equilibrium; assay type: physicochemical; conditions: CH3CN-d3, calculated from ΔG° = ΔH° − TΔS° with van't Hoff parameters
How it was run: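 Peptide at about 5.0 mM in CH3CN-d3, with shifts referenced to internal […] (0.00 ppm). Protons assigned by 2D-COSY and ROESY (500 ms mixing time). ΔH° and ΔS° came from a linear van't Hoff plot of ln K versus 1/T, and ΔG° at 298 K was then calculated from these parameters.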

[2] = test system: P388 mouse lymphocytic leukemia cells; conditions: cited from earlier work; for ED50: taken from a previous report

Row | Substance | ΔG° at 298 K (conformational free energy, square to folded form) [1] | ED50 ([2]; P388 cells) | cytotoxicity (in words) ([2]; P388 cells, folded reference peptide) | cytotoxicity (in words) [2]
1 | Ascidiacyclamide [Peptide 1] | 0.523 kcal/mol | 10.5 ^a μg mL^−1 | – | –
2 | cyclo(-Ile-alloThr-D-Val-Thz-)2 (head to tail) [dASC] | – | >100 ^h μg mL^−1 | no cytotoxicity | no cytotoxicity
